mIAP block – mouse IAP inhibition; purified mouse IAP, CDP-Star luminescence, 30 min; inhibition, % at 10 µM; 330,000 compounds, 0.2% hits; AID 2806;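 active = inhibition of at least 40% at 10 µM in the primary screen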;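 note: plate controls were DMSO with enzyme for no effect and no enzyme wells for full effect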
hIAP act – increases human intestinal alkaline phosphatase activity | 330,000 compounds, 0.16% hits | P09923 | AID 2524 | purified human IAP, CDP-Star luminescence, 30 min; hits give high values; 1 = vehicle-only enzyme, 0 = enzyme-free background | activation factor at 10 µM;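 active = activation factor of the enzyme at least 2-fold when tested at 20 µM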
Target sequence (P09923 whole entry, looked up): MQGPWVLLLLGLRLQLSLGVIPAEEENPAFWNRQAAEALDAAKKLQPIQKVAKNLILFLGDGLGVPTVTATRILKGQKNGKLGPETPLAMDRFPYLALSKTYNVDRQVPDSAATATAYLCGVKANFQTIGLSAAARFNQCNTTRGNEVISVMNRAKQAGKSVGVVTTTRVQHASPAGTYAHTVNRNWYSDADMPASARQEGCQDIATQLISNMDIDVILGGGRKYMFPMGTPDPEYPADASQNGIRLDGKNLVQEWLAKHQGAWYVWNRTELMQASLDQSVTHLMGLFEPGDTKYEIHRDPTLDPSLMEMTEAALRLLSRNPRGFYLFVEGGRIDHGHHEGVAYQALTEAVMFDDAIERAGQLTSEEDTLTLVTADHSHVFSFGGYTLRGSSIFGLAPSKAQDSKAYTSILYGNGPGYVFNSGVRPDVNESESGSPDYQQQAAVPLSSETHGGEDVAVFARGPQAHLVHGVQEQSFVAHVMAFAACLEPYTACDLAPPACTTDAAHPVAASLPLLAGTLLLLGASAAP
bIAP activator – increases bovine intestinal alkaline phosphatase activity | purified bovine IAP, CDP-star luminescence, 30 min; hits give high values; fold of DMSO-control signal, blank-subtracted | activation factor at 20 µM | 200,000 compounds, 0.17% hits | AID 1016;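 active = activation factor of 2 or more at 20 µM, a signal rise over negative controls twice the positive control's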
hIAP block – blocks human intestinal alkaline phosphatase; AID 2544; purified IAP, CDP-Star luminescence, 30 min; inhibition, % at 10 µM; 330,000 compounds, 0.12% hits; P09923;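 active = inhibition reaching a set limit with compound at 10 µM in the primary screen, cut at about 35% in these data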;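 note: plate controls were DMSO wells with enzyme for no effect and no-enzyme buffer wells for full effect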
bIAP inh – blocks bovine intestinal alkaline phosphatase activity; purified bovine IAP, CDP-star luminescence, 30 min; inhibition, % at 20 µM; 190,000 tested, under 10 active; AID 1019;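 active = over 50% inhibition of intestinal alkaline phosphatase at 20 µM in the single-dose screen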
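Incubation: 30 min reaction at room temperature / Material: purified bovine intestinal alkaline phosphatase (IAP) enzyme / Input: enzyme at 1/65,000,000 dilution / Dosing: 20 µM single dose / Signal: CDP-star luminescence signal / Reagent: CDP-star chemiluminescent phosphatase substrate, 30 µM final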
mIAP activ – increases mouse intestinal alkaline phosphatase activity | muIAP, CDP-Star luminescence, 30 min; hits give high values; 1 = vehicle-only enzyme signal, 0 = enzyme-free wells | activation factor at 10 µM | 330,000 compounds, 0.24% hits | AID 2805;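 active = activation factor of at least 2 at 20 µM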
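Assay system: mouse IAP enzyme; Reagent: CDP-Star chemiluminescent phosphatase substrate; Compound: DMSO-dissolved test compounds; Incubation: 30 min, room temperature; Technique: luminescence from enzymatic CDP-Star hydrolysis; Controls: DMSO-only wells and no-enzyme negative control.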
mIAP inh conf – mouse IAP inhibition confirmation | inhibition, % at 10 µM | purified mouse IAP, CDP-Star luminescence, 30 min | AID 434971 | 11,000 compounds, 4.7% hits | shares compounds with mIAP block;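 active = inhibition of at least 40% at 10 µM in either of the two replicates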;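 note: plate controls were DMSO wells with enzyme for no effect and buffer wells lacking enzyme for full effect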
* hit, by the source's call; i = inactive; x = no result shown. Rows were chosen to be rich in hits. Some 0.79% of all compounds tested hit in one or more screens of this group.

SMILES | mIAP block | hIAP act | bIAP activator | hIAP block | bIAP inh | mIAP activ | mIAP inh conf
CC(C)CC(=O)NC(NC(=S)Nc1sc2c(c1C#N)CCCC2)C(Cl)(Cl)Cl (configuration not stated) | 41* | 0.93 | 0.5 | 7 | 46 | 0.59 | 41*
Cc1ccc(NC(=O)NC2CCCCCCC2)cc1C | -233 | 1.5 | x | -46 | x | 3.3* | -156
COc1ccc(CCN2C(=O)/C(=C\c3ccco3)SC2=S)cc1OC | 42* | 1 | 0.9 | -1 | 6 | 0.58 | 45*
S=c1[nH]nc(-c2n[nH]c3c2CCC3)n1/N=C/C=C/c1ccco1 | 50* | 0.91 | x | 9 | x | 0.5 | 42*
Cc1cc(F)ccc1S(=O)(=O)Nc1ccccc1C(=O)Nc1ncn[nH]1 | 7 | 1.1 | 1.6 | -9 | -61 | 0.93 | x
Cc1ccc(S(=O)(=O)N(C)C[C@@H]2Oc3ccc(NC(=O)Nc4cccc5ccccc45)cc3C(=O)N([C@H](C)CO)C[C@H]2C)cc1 | -225 | 1.1 | x | -9 | x | 3.3* | -113
CCOc1ccc(CCNC(=O)C2CCCN(c3ncnc4c3nc3n4CCCCC3)C2)cc1 (configuration not stated) | -1 | 1.1 | x | -11 | x | 1 | x
COc1cccc(NC(=O)NC2CCCc3ccccc32)c1 (configuration not stated) | -184 | 1 | 1.1 | 0 | -9 | 2.8* | -174
Cc1c(-n2c(SC(C)C(=O)NC(N)=O)nc3ccccc3c2=O)c(=O)n(-c2ccccc2)n1C (configuration not stated) | -3 | 0.83 | 1 | 17 | -3 | 1 | x
NS(=O)(=O)c1cccc(NC(=O)CSc2nnc(-c3ccncc3)n2C2CC2)c1 | 50* | 0.95 | x | 5 | x | 0.5 | 58*
Cc1ccc(N2C(=O)/C(=C\c3ccco3)SC2=S)cc1 | 55* | 0.93 | 0.9 | 7 | 6 | 0.45 | 65*
O=C(NCC1CC1(Cl)Cl)Nc1ccc(Cl)c(Cl)c1 (configuration not stated) | -193 | 1.1 | x | -6 | x | 2.9* | -153
COCC(=O)NC1CC2CCCC(C1)N2Cc1ccccc1 (configuration not stated) | 6 | 1.1 | 1 | -8 | -1 | 0.94 | x
O=C(Nc1ccnn1C1CCN(Cc2ccccc2)CC1)C1CCCC1 | -12 | 1.2 | x | -18 | x | 1.1 | x
O=C(/C=C/c1ccco1)NC(=S)Nc1ccccc1O | 46* | 0.89 | 1.1 | 11 | -6 | 0.55 | 54*
CCCn1c(N)cc(=O)n(CCC)c1=O | 0 | 1 | 1 | -3 | -4 | 1 | x
CN(Cc1ccccc1F)C(=O)COc1ccc(C(=O)c2ccccc2)cc1 | 4 | 1.1 | x | -6 | x | 0.96 | x
CC(=O)c1cccc(OCc2cc(C(=O)NCCC3=CCCCC3)no2)c1 | 5 | 1 | x | -2 | x | 0.95 | x
O=C(N/N=C/c1ccc[nH]1)c1ccc2c(c1)OCO2 | 50* | 1.1 | 1 | -12 | 2 | 0.5 | 64*
CCN(CCO)C(=O)c1ccc2nc(Cc3cccc(Cl)c3)oc2c1 | -1 | 0.93 | x | 7 | x | 1 | x
CCOc1ccccc1NC(=O)CN1CCC(NC(=O)Nc2ccccc2)CC1 | -249 | 1.8 | x | -81 | x | 3.5* | -199
COc1ccc(CCNC(=O)c2nn(C)cc2Cl)cc1 | -1 | 1.1 | 0.9 | -11 | 10 | 1 | x
Nc1ncnc2c1ncn2[C@@H]1O[C@H](CNC(=O)[C@@H](N)COCc2ccccc2)[C@@H](O)[C@H]1O | 13 | x | x | x | x | 0.87 | x
CCOC(=O)C1(CCc2ccccc2)CCN(C(=O)CN2C(=O)CSC2=O)CC1 | 4 | 1.1 | 1 | -12 | -1 | 0.96 | x
COc1ccccc1C(CC(=O)Nc1ccc(C)c(C)c1)c1ccc(OC(C)C)cc1 (configuration not stated) | -114 | 1 | 0.8 | 0 | 15 | 2.1* | -106
SMILES | mIAP block | hIAP act | bIAP activator | hIAP block | bIAP inh | mIAP activ | mIAP inh conf
Cn1c(N=Nc2ccccc2)nc2ccccc21 | 14 | 1 | 0.5 | -1 | x | 0.85 | x
COc1ccc(CNc2ncnc3c2[nH]c2ccccc23)cc1 | -206 | 1.6 | x | -64 | x | 3.1* | -171
CCCc1[nH]n(-c2ccc([N+](=O)[O-])cc2)c(=O)c1C(C)=NCc1ccncc1 | 11 | 1 | x | 0 | x | 0.89 | x
O=C(CN1C(=O)/C(=C/c2ccco2)SC1=S)Nc1ccc(O)c(C(=O)O)c1 | 75* | 1.2 | x | -23 | x | 0.25 | 76*
O=C(CNC(=S)N(CCCN1CCOCC1)Cc1cccs1)NCCN1CCOCC1 | -2 | 0.93 | 0.9 | 7 | 15 | 1 | x
O=C(/C=C\c1ccco1)NC(=S)Nc1ccccc1O | 59* | 1.1 | x | -12 | x | 0.41 | 72*
O=C1CSC(=S)N1/N=C/c1ccc(O)c(O)c1O | 92* | 1.1 | x | -5 | x | 0.084 | 88*
CC(=O)OCCN1C(=O)c2ccc(-c3nc4ccccc4c(=O)o3)cc2C1=O | 3 | 0.9 | x | 10 | x | 0.97 | x
c1coc(C2Nc3cccc4cccc(c34)N2)c1 | 52* | 1 | 0.7 | -3 | 31 | 0.48 | 69*
O=C(/C=C/c1ccco1)NC(=S)Nc1cccc(C(=O)O)c1 | 48* | 0.83 | x | 17 | x | 0.52 | 63*
COc1ccccc1N1CCN(CC(=O)Nc2nc(C)c(C(=O)N(C)C)s2)CC1 | -4 | 1 | x | 0 | x | 1 | x
O=C1CC(c2ccc(O)c(O)c2)Oc2c1ccc(O)c2O (configuration not stated) | 78* | 0.72 | x | 28 | x | 0.22 | 81*
Cc1ccc(NC(=O)COC(=O)[C@H](C)N2C(=O)C3CC=CCC3C2=O)cc1S(=O)(=O)N(C)C (some centres not stated) | 4 | 0.85 | 0.9 | 15 | 7 | 0.96 | x
CS(=O)(=O)N(CC(=O)NCCSCc1ccccc1)c1ccccc1F | 5 | 0.81 | x | 19 | x | 0.95 | x
O=C(NCCc1ccc(Cl)cc1)Nc1ccc(F)cc1 | -40 | 1.1 | 1.1 | -11 | -14 | 1.4 | x
O=C(O)C1CC(=O)N(CCc2ccc(F)cc2)C1 (configuration not stated) | -3 | 0.81 | x | 20 | x | 1 | x
CCc1ccc(NC(=O)NC2CCCCCCC2)cc1 | -172 | 1.6 | x | -56 | x | 2.7* | -213
CN1CCS/C1=C\C=C1/SC(=S)N(CC(=O)O)C1=O | x | x | 0.4 | x | x | x | x
Cc1cccc(NC(=O)NCCCCc2ccccc2)c1 | -132 | 1.1 | x | -8 | x | 2.3* | -138
CC(=O)Nc1ccc(S(=O)(=O)NCC(=O)NNC(=O)COc2ccccc2Cl)cc1 | 23 | 1.5 | x | -50 | x | 0.77 | x
Cc1ccc(C(=O)Nc2nnc(CC(=O)N/N=C/c3ccncc3)s2)cc1 | 17 | 0.99 | 1.1 | 1 | -7 | 0.83 | x
S=C(NCc1ccccn1)Nc1cccc(Cl)c1 | -17 | 0.94 | 1 | 6 | 4 | 1.2 | x
CSc1ccc(CN2CCC(n3nccc3NC(=O)CCCc3ccccc3)CC2)cc1 | -171 | 1.8 | x | -84 | x | 2.7* | -126

Assay outcomes deposited in PubChem BioAssay by Sanford-Burnham Center for Chemical Genomics.
